Test results as given in ChEMBL document CHEMBL1142632, “A new bioactive sesterterpene and antiplasmodial alkaloids from the marine sponge hyrtios cf. erecta” (J Nat Prod, 2000).
Values after ≈ are worked out from the molar mass of the structure shown. Active and inactive are the calls of the source. The rule behind the calls is not given here.

Tests used:
Microbotryum violaceum = test: Antifungal activity against Ustilago violacea at 50 ug by agar diffusion assay; format: functional; conditions: read-out: IZ
Outline: (§1)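 Agar diffusion: crude extracts and pure compounds applied at 50 µg per disk; growth inhibition read as zone diameter (mm).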

[1] = target: Tyrosine-protein kinase Lck (Homo sapiens) (UniProt P06239); test: Inhibition of p56 LCK activity at 0.5 mM; set-up: scale not given: the % may be the effect or the level left
Sequence of Tyrosine-protein kinase Lck (Homo sapiens) (P06239 2-509 limits assumed): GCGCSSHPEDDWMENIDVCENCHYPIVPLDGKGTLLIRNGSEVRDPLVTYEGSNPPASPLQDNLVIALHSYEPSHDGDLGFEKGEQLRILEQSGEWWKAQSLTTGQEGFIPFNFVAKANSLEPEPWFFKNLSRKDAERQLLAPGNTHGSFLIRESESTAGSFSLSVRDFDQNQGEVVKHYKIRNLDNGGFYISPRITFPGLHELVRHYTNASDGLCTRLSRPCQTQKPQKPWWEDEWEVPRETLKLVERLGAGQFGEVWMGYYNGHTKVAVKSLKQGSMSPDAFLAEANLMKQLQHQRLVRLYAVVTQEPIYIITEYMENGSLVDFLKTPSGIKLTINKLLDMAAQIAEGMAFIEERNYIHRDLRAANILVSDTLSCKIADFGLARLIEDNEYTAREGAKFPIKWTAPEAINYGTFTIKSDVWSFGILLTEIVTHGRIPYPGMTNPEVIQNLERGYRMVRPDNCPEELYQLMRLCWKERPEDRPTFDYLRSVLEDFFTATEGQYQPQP
Outline: (§2)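 Nonradioactive ELISA-based tyrosine kinase assay. Samples in DMSO/H2O (1:1) were incubated with 1 U p56lck, 1 µM tyrosine kinase substrate II, 1 mM ATP and 10 mM MgCl2 at 30 °C for 60 to 80 min. Buffers: 20% dilution buffer (HEPES, pH 7.0) and 20% assay buffer (Tris, pH 7.5, with Na3VO4). Absorbance read at 415 nm as residual activity.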

Plasmodium falciparum [2] = test: Antiplasmodial activity against chloroquine-sensitive Plasmodium falciparum NF54; format: functional, organism-based
Outline: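 In vitro assay against P. falciparum strain NF54, of unknown origin and susceptible to standard antimalarials. Chloroquine and artemisinin were run as positive controls.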

Plasmodium falciparum [3] = test: Antiplasmodial activity against chloroquine, pyrimethamine-resistant Plasmodium falciparum K1; format: functional, organism-based
Outline: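 In vitro assay against P. falciparum strain K1, a Thailand isolate resistant to chloroquine and pyrimethamine. Chloroquine and artemisinin were run as positive controls.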

[4] = test system: Trypanosoma brucei rhodesiense; test: Antitrypanosomal activity against Trypanosoma brucei subsp. rhodesiense; format: functional, organism-based
[5] = Cytotoxicity against rat L6 cells; format: cell-based; conditions: read-out: MIC
Priestia megaterium = test: Antibacterial activity against Bacillus megaterium at 50 ug by agar diffusion assay; format: functional; conditions: read-out: IZ; outline: as §1
[6] = target: Human immunodeficiency virus type 1 reverse transcriptase (Human immunodeficiency virus 1) (UniProt Q72547); test: Inhibition of HIV1 reverse transcriptase assessed as enzyme residual activity at 0.12 mM
Outline: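 Nonradioactive ELISA-based reverse transcriptase assay. Reaction mixture held 1 ng recombinant HIV-1-RT. Samples were dissolved in 10% DMSO/lysis buffer. Read-out was residual enzyme activity.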

Escherichia coli = test: Antibacterial activity against Escherichia coli at 50 ug by agar diffusion assay; format: functional; conditions: read-out: IZ; outline: as §1
[7] = target: Tyrosine-protein kinase Lck (Homo sapiens) (UniProt P06239); test: Inhibition of p56 LCK activity at 0.7 mM; set-up: scale not given: the % may be the effect or the level left; outline: as §2
Hepatovirus A [8] = test: Antiviral activity against HAV 7 in FRhK4 cells assessed as effect on cytopathogenic effect at 0.038 ug/mL after 21 days by immunofluorescence analysis; format: functional, organism-based
Outline: (§3)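 FRhK-4 cells in 96-well plates were used. For line 5, cells were inoculated with 2 × 10^7 TCID50/ml HAVcytHB1.1. For line 4, cells were persistently infected with HAV/7. Morphology (cytopathogenicity) was checked microscopically over 21 days, and HAV antigen was detected by immunofluorescence after 21 days.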

Hepatovirus A [9] = test: Antiviral activity against HAV cytHB1.1 in FRhK4 cells assessed as effect on cytopathogenic effect at 0.038 ug/mL after 21 days by immunofluorescence analysis; format: functional, organism-based; outline: as §3
[10] = target: Tyrosine-protein kinase Lck (Homo sapiens) (UniProt P06239); test: Inhibition of p56 LCK activity at 0.6 mM; set-up: scale not given: the % may be the effect or the level left; outline: as §2
[11] = target: Tyrosine-protein kinase Lck (Homo sapiens) (UniProt P06239); test: Inhibition of p56 LCK activity at 0.3 mM; set-up: scale not given: the % may be the effect or the level left; outline: as §2
[12] = Cytotoxicity against mouse peritoneal macrophages; format: cell-based, Macrophage; conditions: read-out: MIC

`CC1=C(CC/C(C)=C/CC/C(C)=C/CCC2=CCOC2=O)C(C)(C)CCC1` showed a zone of inhibition at 50 µg/disc (Microbotryum violaceum) of 2 mm.
Compound `CC1=C(CC/C(C)=C/CC/C(C)=C/CCC2=CCOC2=O)C(C)(C)CCC1=O` has an Activity [1] of 45%.
Work on `C[C@@H]1CC[C@H]2[C@@H](C)C(=O)O[C@@H]3O[C@@]4(C)CC[C@@H]1[C@]32OO4` [ARTEMISININ] yielded an IC50 (Plasmodium falciparum [2]) of 0.002 µg/mL (≈ 7.08 nM) and an IC50 (Plasmodium falciparum [3]) of 0.001 µg/mL (≈ 3.54 nM).
In the case of `O=C1c2ccccc2-[n+]2ccc3c([nH]c4ccccc43)c21.[Cl-]` [FASCAPLYSIN CHLORIDE], the IC50 [4] is reported as 630 nM, the IC50 (Plasmodium falciparum [2]) is reported as 0.034 µg/mL and the MCC [5] is reported as 2.5 µg/mL. It also gave a zone of inhibition at 50 µg/disc (Priestia megaterium) of 10 mm, an Activity [6] of 10% and a zone of inhibition at 50 µg/disc (Escherichia coli) of 6 mm. The Activity [7] was 10%, the Activity (Hepatovirus A [8]) was “Active” and the Activity (Hepatovirus A [9]) was “Active”. For the same compound, the IC50 (Plasmodium falciparum [3]) was 0.05 µg/mL.
`CC(=O)CC1(O)c2ccccc2-[n+]2ccc3c([nH]c4ccccc43)c21.[Cl-]` (configuration not stated) [HOMOFASCAPLYSIN A] gave an Activity [10] of 8%, an IC50 (Plasmodium falciparum [2]) of 0.024 µg/mL and an MCC [5] of 1.1 µg/mL. The zone of inhibition at 50 µg/disc (Priestia megaterium) was 11 mm, the Activity [11] was 44% and the MCC [12] was 30 µg/mL. It also gave a zone of inhibition at 50 µg/disc (Escherichia coli) of 9 mm and an IC50 (Plasmodium falciparum [3]) of 0.014 µg/mL.
